Laboratory results published in ChEMBL document CHEMBL5715941, “AZD1152, a selective inhibitor of Aurora B kinase, inhibits human tumor xenograft growth by inducing apoptosis” (Clin Cancer Res, 2007).

Legend:
HL-60 [1] = test: Antitumor activity against human HL-60 cells xenografted in immunodeficient athymic mouse assessed as inhibition of tumor growth at 75 mg/kg, ip administered twice daily for 13 days relative to control; format: functional, organism-based; conditions: time 13.0 day
[2] = Toxicity in athymic nude rat xenografted with human SW620 cells assessed as maximal body weight loss at 25 mg/kg/day, iv for 24 h following 4 days; format: organism-based, SW-620; conditions: in vivo, 96 h, time 4 day
Summary of the method: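 Male nude rats bearing SW620 xenografts received vehicle or AZD1152 at 25 mg/kg/d i.v. once daily for 4 consecutive days. Body weight was tracked, with maximal loss taken relative to vehicle-treated animals.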

HL-60 [3] = test: Antitumor activity against human HL-60 cells xenografted in immunodeficient athymic mouse assessed as inhibition of tumor growth at 45 mg/kg, iv administered twice daily for 5 days relative to control; format: functional; conditions: HL-60, 120 h, time 5 day

## Cc1cc(Nc2cc(N3CCN(C)CC3)nc(Sc3ccc(NC(=O)C4CC4)cc3)n2)n[nH]1
HL-60 [1]
  inhibition: 98%

## CCN(CCCOc1ccc2c(Nc3cc(CC(=O)Nc4cccc(F)c4)n[nH]3)ncnc2c1)CCOP(=O)(O)O [BARASERTIB]
[2]
  Activity: 5%

## CCc1cccc(CC)c1NC(=O)N1Cc2[nH]nc(NC(=O)c3ccc(N4CCN(C)CC4)cc3)c2C1 [PHA-680632]
HL-60 [3]
  inhibition in vivo at 45 mg/kg: 85%
